# Results as given in ChEMBL document CHEMBL3352791, “Thioaryl naphthylmethanone oxime ether analogs as novel anticancer agents” (J Med Chem, 2014).
# The source made the active and inactive calls. The calls are words filed in the database; no cut-off is given here.
# How the values were obtained:
# Ishikawa = assay: Antiproliferative activity against human ER-positive Ishikawa cells after 24 hrs by MTT assay; assay type: functional, cell-based; details: ishikawa
# [1] = Cytotoxicity against human MCF10A cells after 72 hrs by MTT assay; assay type: ADME, cell-based; details: MCF-10A
# [2] = Safety index, ratio of IC50 for human MCF10A cells to EC50 for human ER-positive MDA-MB-231 cells; details: MCF10A cells versus
# [3] = Safety index, ratio of IC50 for human MCF10A cells to EC50 for human SW620 cells; assay type: toxicity, cell-based, SW-620; details: MCF10A cells versus SW620 cells, read-out: Ratio IC50/EC50
# Method in brief: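 Safety index is the IC50 in the normal cells divided by the EC50 in the cancer cells. Both values come from MTT assays: cells in DMEM with 10% FBS, serum-starved 4 h, then exposed to compound across a 100nM-50µM dose range with 0.1% DMSO as vehicle control.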
# MCF7 [4] = assay: Cell cycle arrest in human […] cells assessed as accumulation at subG1 phase at 2.5 uM by propidium iodide staining by FACS analysis (reference value: 0.1%); assay type: functional
# MCF7 [5] = assay: Cell cycle arrest in human […] cells assessed as accumulation at subG1 phase at 7.5 uM by propidium iodide staining by FACS analysis (reference value: 0.1%); assay type: functional
# MDA-MB-231 [6] = assay: Cell cycle arrest in human […] cells assessed as accumulation at G1 phase at 2.5 uM by propidium iodide staining by FACS analysis (reference value: 63.74%); assay type: functional
# MDA-MB-231 [7] = assay: Cell cycle arrest in human […] cells assessed as accumulation at S phase at 5 uM by propidium iodide staining by FACS analysis (reference value: 13.72%); assay type: functional
# MDA-MB-231 [8] = assay: Cell cycle arrest in human […] cells assessed as accumulation at G2 phase at 7.5 uM by propidium iodide staining by FACS analysis (reference value: 22.74%); assay type: functional
# MDA-MB-231 [9] = assay: Cell cycle arrest in human […] cells assessed as accumulation at subG1 phase at 7.5 uM by propidium iodide staining by FACS analysis (reference value: 0.3%); assay type: functional
# [10] = target: Transforming growth factor beta-1 proprotein (Homo sapiens) (UniProt P01137); assay: Inhibition of TGFbeta1 (unknown origin) at 10 uM
# Chain of Transforming growth factor beta-1 proprotein (Homo sapiens) (P01137 279-390 limits assumed): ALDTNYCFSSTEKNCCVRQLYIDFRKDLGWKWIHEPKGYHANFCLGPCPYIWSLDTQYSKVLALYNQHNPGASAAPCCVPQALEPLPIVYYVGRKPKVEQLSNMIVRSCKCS
# [11] = tested on: Mast/stem cell growth factor receptor Kit (Homo sapiens), P10721 [D816A]; assay: Inhibition of cKit D816A mutant (unknown origin) at 10 uM
# Chain of Mast/stem cell growth factor receptor Kit (Homo sapiens), P10721 [D816A] (P10721 whole entry D816A): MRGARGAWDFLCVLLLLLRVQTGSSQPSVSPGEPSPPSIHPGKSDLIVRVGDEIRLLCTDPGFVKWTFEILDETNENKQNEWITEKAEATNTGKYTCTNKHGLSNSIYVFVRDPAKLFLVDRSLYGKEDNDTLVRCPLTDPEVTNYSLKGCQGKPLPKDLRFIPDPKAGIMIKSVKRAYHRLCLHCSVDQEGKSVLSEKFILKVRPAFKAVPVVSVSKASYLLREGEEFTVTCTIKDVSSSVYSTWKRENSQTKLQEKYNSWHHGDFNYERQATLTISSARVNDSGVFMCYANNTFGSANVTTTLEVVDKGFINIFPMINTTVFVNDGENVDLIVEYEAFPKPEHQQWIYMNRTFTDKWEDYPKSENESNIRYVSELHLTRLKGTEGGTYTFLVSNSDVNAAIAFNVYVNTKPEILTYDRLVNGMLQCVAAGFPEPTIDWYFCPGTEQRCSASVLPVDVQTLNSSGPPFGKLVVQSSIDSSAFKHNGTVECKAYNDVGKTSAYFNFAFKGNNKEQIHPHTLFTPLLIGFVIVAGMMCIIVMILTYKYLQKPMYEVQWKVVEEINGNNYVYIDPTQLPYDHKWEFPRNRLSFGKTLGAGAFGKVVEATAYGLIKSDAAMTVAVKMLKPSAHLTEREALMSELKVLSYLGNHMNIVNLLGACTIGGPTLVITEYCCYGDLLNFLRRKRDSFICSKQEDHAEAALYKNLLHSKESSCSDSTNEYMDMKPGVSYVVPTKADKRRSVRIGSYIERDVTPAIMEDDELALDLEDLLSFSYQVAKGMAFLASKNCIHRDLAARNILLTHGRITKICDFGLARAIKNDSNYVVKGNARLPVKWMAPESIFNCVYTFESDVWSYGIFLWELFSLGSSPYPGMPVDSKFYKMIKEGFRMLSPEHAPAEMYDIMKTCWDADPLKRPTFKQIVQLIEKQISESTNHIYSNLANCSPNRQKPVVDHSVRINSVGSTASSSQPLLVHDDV
# Method in brief: (§1)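 Cell-free kinase profiling was run as a standard 33P-ATP-based in vitro kinase assay.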
# [12] = target: RAF proto-oncogene serine/threonine-protein kinase (Homo sapiens) (UniProt P04049); assay: Inhibition of c-RAF (unknown origin) at 10 uM; method in brief: as §1
# Chain of RAF proto-oncogene serine/threonine-protein kinase (Homo sapiens) (P04049 whole entry): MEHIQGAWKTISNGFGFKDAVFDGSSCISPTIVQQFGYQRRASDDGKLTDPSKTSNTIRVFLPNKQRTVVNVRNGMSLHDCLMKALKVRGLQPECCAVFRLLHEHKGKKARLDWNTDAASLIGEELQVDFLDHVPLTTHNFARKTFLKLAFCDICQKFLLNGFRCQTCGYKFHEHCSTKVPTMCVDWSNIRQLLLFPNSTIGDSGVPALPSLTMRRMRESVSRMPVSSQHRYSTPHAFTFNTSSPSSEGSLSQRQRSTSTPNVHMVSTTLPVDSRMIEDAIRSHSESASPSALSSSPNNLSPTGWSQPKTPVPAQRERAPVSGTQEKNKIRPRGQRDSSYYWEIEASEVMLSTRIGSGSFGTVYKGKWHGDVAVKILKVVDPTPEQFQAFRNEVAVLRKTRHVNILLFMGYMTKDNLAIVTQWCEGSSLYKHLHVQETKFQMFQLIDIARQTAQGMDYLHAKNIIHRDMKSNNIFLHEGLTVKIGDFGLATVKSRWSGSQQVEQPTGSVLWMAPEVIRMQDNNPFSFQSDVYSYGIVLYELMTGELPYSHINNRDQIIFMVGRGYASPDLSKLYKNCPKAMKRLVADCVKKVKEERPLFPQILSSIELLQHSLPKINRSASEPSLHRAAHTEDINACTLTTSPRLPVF
# [13] = target: Proto-oncogene tyrosine-protein kinase Src (Homo sapiens) (UniProt P12931); assay: Inhibition of cSRC (unknown origin) at 10 uM; method in brief: as §1
# Chain of Proto-oncogene tyrosine-protein kinase Src (Homo sapiens) (P12931 2-536 limits assumed): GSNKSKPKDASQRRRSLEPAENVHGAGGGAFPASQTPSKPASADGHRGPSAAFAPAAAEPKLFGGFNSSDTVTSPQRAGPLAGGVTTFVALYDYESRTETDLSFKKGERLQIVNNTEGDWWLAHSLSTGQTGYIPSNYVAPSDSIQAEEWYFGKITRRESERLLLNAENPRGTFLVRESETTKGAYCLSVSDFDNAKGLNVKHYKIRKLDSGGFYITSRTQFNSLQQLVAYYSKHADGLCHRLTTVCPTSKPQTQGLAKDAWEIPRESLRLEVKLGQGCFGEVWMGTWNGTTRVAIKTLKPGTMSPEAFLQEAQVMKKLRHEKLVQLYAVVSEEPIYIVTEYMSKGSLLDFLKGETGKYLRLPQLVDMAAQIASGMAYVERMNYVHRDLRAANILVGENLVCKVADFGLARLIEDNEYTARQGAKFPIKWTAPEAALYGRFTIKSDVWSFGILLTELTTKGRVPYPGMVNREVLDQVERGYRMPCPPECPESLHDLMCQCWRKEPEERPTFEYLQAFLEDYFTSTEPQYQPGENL
# MDA-MB-231 [14] = assay: Effect on intracellular calcium level in human MDA-MB-231 cells at 1 to 25 uM by flow cytometry; assay type: functional, cell-based
# Method in brief: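 Trypsinized cells washed in PBS (pH 7.4), loaded with Fluo-4AM 45 min in HBSS, washed and resuspended in calcium-free HBSS; baseline fluorescence read 2 min by flow cytometry, then 7 min after compound addition.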
# [15] = target: Epidermal growth factor receptor (Homo sapiens) (UniProt P00533); assay: Inhibition of EGF-induced EGFR phosphorylation at Tyr1068 in human MDA-MB-231 cells at 0.5 uM by ELISA; assay type: cell-based
# Chain of Epidermal growth factor receptor (Homo sapiens) (P00533 whole entry): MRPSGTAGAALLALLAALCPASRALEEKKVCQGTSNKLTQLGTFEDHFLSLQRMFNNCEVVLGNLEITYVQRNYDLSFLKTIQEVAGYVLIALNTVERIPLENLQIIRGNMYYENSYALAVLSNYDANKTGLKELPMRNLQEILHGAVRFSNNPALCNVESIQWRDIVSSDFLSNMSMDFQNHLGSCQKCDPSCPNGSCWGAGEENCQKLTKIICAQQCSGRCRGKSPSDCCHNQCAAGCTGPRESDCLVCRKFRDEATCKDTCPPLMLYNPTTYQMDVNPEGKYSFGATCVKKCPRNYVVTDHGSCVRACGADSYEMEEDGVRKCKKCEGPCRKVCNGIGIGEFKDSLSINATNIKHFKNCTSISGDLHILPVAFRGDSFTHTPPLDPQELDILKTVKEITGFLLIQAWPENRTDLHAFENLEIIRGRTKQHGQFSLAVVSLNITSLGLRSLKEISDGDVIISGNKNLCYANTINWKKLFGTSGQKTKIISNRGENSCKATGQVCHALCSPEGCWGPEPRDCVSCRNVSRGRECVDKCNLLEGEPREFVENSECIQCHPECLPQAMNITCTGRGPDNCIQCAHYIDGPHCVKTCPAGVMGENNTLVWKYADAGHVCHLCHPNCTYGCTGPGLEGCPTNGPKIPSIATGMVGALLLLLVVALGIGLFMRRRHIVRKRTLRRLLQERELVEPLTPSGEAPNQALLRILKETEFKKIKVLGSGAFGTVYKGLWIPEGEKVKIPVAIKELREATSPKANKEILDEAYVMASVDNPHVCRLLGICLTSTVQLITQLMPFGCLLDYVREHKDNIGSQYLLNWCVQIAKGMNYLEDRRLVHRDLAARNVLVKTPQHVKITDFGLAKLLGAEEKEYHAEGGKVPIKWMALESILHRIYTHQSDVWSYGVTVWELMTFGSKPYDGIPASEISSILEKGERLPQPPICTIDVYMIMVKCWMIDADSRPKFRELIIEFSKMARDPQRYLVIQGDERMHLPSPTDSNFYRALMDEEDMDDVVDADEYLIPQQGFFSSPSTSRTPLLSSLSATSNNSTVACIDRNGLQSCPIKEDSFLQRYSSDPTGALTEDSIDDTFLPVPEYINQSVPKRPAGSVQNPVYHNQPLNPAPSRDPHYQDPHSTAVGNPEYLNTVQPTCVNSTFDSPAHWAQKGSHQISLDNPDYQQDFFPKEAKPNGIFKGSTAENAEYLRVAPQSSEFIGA
# Method in brief: (§2)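 MDA-MB-231 cells pretreated 1 h in serum-free medium, then EGF-stimulated for 15 min and lysed. Equal lysate protein (Bradford) assayed by ELISA kits for p-EGFR (Tyr1068, Tyr845, Tyr1173) and p-HER2. Absorbance read at 450 nm, normalized to total EGFR or HER2.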
# [16] = target: Epidermal growth factor receptor (Homo sapiens) (UniProt P00533); assay: Inhibition of EGF-induced EGFR phosphorylation at Tyr1173 in human MDA-MB-231 cells at 0.1 uM by ELISA; assay type: cell-based; method in brief: as §2
# MCF7 [17] = assay: Cytotoxicity against human […] cells assessed as cell viability at 5 uM by MTT assay in presence of z-LEHD-FMK caspase-9 inhibitor; assay type: functional, cell-based
# Method in brief: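 Cells seeded 1×10^4/well in DMEM with 10% FBS, adhered overnight, serum-starved 4 h; pre-incubated 2 h with Z-IETD-FMK or Z-LEHD-FMK (10µM each), then 5μM compound for a further 24 h; viability by MTT.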
# MCF7 [18] = assay: Induction of apoptosis in human […] cells assessed as loss of mitochondrial membrane potential at 5 uM after 24 hrs by JC-1 staining based flow cytometry; assay type: functional, cell-based
# Method in brief: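 Cells given 5μM compound for 24 h, trypsinized, stained with JC-1 (1μg/ml) in medium 15 min at 37°C, PBS-washed, analysed by flow cytometry on FL1 and FL2 channels.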
# MCF7 [19] = assay: Induction of apoptosis in human […] cells assessed as increase in Bax to Bcl2 ratio at 5 uM after 24 hrs by immunoblotting analysis; assay type: functional, cell-based
# Method in brief: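 Immunoblot of Bax and Bcl-2 in cell lysates, loading normalized to actin; mean ± SEM, three independent experiments.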
# MCF7 [20] = assay: Antiinvasion activity in human MCF7 cells assessed as inhibition of FBS-induced cell invaded to matrigel coated invasion chamber at 1 uM after 24 hrs by Transwell invasion assay; assay type: functional, cell-based
# MDA-MB-231 [21] = assay: Inhibition of CDC42 protein expression in human MDA-MB-231 cells at 1 uM after 24 hrs by ELISA; assay type: functional, cell-based
# Method in brief: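 MDA-MB-231 cells treated at 1µM for 24 h. CDC42 protein measured with a G-LISA ELISA kit.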
# MDA-MB-231 [22] = assay: Inhibition of secreted PAI-1 protein expression in human MDA-MB-231 cells at 1 uM after 24 hrs by ELISA; assay type: functional, cell-based
# Method in brief: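 MDA-MB-231 cells were treated at 1µM for 24 h, with or without EGF. PAI-1 protein concentration in the collected conditioned medium was then measured by ELISA.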
# MCF7 [23] = assay: Antitumor activity against human MCF7 cells xenografted in NIH-3 mouse assessed as effect on tumor volume at 8 mg/kg, po for 29 days relative to control; assay type: functional, organism-based; parameters: dose 8 mg/kg
# Method in brief: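 MCF-7 cells (5x10^6 in 100μl PBS) injected intraperitoneally into NIH-III nude mice; after tumor induction, groups of n=10 dosed orally daily for 29 days at 8 or 16 mg/kg/day in 1% carboxymethyl cellulose (vehicle controls). Tumor diameter by vernier calipers every third day; volume = π/6×d³ (d mean diameter).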
# MDA-MB-231 [24] = assay: Inhibition of ALDH1 in human MDA-MB-231 cells at 5 to 20 uM after 8 days by FACS analysis; assay type: functional, cell-based
# Method in brief: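 ALDH1-positive MDA-MB-231 cells identified with Aldefluor reagent and quantified by flow cytometry.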
# [25] = target: Epidermal growth factor receptor (Homo sapiens) (UniProt P00533); assay: Inhibition of EGF-induced EGFR2 phosphorylation in human MDA-MB-231 cells at 1 uM by ELISA; assay type: cell-based; method in brief: as §2
# [26] = target: Signal transducer and activator of transcription 3 (Homo sapiens) (UniProt P40763); assay: Inhibition of basal level STAT3 phosphorylation in human MDA-MB-231 cells at 1 uM by ELISA; assay type: cell-based
# Chain of Signal transducer and activator of transcription 3 (Homo sapiens) (P40763 whole entry): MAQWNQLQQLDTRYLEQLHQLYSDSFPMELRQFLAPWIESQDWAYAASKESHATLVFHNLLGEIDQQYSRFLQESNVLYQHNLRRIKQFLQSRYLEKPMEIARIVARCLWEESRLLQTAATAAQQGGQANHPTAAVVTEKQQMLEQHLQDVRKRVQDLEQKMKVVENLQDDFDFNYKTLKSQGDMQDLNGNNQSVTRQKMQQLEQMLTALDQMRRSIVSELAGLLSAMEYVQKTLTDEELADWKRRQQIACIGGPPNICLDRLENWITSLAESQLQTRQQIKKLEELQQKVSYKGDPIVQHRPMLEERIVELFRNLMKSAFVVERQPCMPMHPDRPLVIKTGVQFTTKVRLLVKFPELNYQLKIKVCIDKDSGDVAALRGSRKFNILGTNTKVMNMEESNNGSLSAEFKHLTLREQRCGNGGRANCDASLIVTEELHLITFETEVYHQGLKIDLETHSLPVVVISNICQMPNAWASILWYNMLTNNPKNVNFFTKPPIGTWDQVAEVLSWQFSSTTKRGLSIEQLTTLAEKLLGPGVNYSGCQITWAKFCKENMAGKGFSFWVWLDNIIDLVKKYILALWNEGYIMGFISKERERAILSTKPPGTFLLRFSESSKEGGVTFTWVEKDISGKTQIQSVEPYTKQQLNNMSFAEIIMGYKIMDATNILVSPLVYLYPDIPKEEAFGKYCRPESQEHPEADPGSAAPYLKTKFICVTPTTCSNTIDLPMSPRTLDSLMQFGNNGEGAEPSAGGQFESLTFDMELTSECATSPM
# [27] = target: Epidermal growth factor receptor (Homo sapiens) (UniProt P00533); assay: Inhibition of EGFR phosphorylation at Tyr790 (unknown origin) at 10 uM
structure (smiles),measurement,setting,value
CCN(CC)CCO/N=C(\c1ccc(SC)cc1)c1cccc2ccccc12.O=C(O)C(=O)O,EC50,Ishikawa,12 µM
same,IC50,[1],50 µM
same,selectivity ratio,[2],50
same,selectivity ratio,[3],2.2
same,Activity,MCF7 [4],0.4%
same,Activity,MCF7 [5],0.4%
same,Activity,MDA-MB-231 [6],80.13%
same,Activity,MDA-MB-231 [7],3.65%
same,Activity,MDA-MB-231 [8],6.09%
same,Activity,MDA-MB-231 [9],0.8%
CCN(CC)CCO/N=C(\c1ccc(SC)cc1)c1cccc2ccccc12,inhibition,[10],inactive
same,inhibition,[11],inactive
same,inhibition,[12],inactive
same,inhibition,[13],inactive
same,Activity,MDA-MB-231 [14],inactive
same,inhibition,[15],Active
same,inhibition,[16],Active
same,Activity,MCF7 [17],inactive
same,Activity,MCF7 [18],Active
same,Activity,MCF7 [19],Active
same,Activity,MCF7 [20],Active
same,inhibition,MDA-MB-231 [21],Active
same,inhibition,MDA-MB-231 [22],Active
same,inhibition,MCF7 [23],inactive
same,inhibition,MDA-MB-231 [24],Active
same,inhibition,[25],Active
same,inhibition,[26],inactive
same,inhibition,[27],inactive
